T cruzi inh: inhibitors of intracellular T. cruzi growth, primary screen, luminescence, NIH3T3 host cells; T. cruzi beta-gal in NIH3T3, 90 h; inhibition, % (no concentration beside the values); hit rate 1.4% among 300,000; AID 1885, 2009;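 active means mean inhibition across valid replicates above about 55%, limit read from the data; inconclusive means mean below that limit but half or more replicates reach it; inactive means mean below it, under half of replicates reach it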;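 further: signal also drops with host cell toxicity which is not excluded here; higher percent means less beta-gal luminescence so fewer parasites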
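Material: NIH/3T3 host cells with β-galactosidase reporter T. cruzi; Input: 5,000 host fibroblasts per well; Medium: DMEM, 2% fetal bovine serum; Compound: 50 nL DMSO compound solution per well; Schedule: 3 h host attachment, then at least 90 h co-culture; Detection: luminescent β-galactosidase signal after 60 min lysis.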
AI-2 QS mod: Vibrio harveyi AI-2 quorum sensing modulators, primary screen, JMH597 strain, luminescence/OD600 ratio | Vibrio harveyi JMH597 AI-2 luminescence/OD600 ratio, 9 h; stronger effect = lower value; strain lacks LuxN and CqsS sensors; 0 = neutral-control median | hit rate 0.4% among 300,000 | activity change, % at 7.5 µM; in the data active means activity change below about -75%, passing the limit was not always enough; inconclusive means no clear call, values can overlap the other calls;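 further: luminescence divided by OD600 gain over 9 h not by final OD600 alone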
p-CIP stab down: p/CIP-EGFP fusion destabilizers, primary screen, fluorescence, F442A cells; decrease of EGFP signal, % at 10 µM; 16 h; AID 1984, 2009; hit rate 0.01% among 290,000;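 active means EGFP signal decrease of at least 30% at 10 µM or well 3 SD below plate mean, unless failing retest; inactive means the rest, including hits failing retest or dose response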
Target sequence (Q05BA5 1-1403): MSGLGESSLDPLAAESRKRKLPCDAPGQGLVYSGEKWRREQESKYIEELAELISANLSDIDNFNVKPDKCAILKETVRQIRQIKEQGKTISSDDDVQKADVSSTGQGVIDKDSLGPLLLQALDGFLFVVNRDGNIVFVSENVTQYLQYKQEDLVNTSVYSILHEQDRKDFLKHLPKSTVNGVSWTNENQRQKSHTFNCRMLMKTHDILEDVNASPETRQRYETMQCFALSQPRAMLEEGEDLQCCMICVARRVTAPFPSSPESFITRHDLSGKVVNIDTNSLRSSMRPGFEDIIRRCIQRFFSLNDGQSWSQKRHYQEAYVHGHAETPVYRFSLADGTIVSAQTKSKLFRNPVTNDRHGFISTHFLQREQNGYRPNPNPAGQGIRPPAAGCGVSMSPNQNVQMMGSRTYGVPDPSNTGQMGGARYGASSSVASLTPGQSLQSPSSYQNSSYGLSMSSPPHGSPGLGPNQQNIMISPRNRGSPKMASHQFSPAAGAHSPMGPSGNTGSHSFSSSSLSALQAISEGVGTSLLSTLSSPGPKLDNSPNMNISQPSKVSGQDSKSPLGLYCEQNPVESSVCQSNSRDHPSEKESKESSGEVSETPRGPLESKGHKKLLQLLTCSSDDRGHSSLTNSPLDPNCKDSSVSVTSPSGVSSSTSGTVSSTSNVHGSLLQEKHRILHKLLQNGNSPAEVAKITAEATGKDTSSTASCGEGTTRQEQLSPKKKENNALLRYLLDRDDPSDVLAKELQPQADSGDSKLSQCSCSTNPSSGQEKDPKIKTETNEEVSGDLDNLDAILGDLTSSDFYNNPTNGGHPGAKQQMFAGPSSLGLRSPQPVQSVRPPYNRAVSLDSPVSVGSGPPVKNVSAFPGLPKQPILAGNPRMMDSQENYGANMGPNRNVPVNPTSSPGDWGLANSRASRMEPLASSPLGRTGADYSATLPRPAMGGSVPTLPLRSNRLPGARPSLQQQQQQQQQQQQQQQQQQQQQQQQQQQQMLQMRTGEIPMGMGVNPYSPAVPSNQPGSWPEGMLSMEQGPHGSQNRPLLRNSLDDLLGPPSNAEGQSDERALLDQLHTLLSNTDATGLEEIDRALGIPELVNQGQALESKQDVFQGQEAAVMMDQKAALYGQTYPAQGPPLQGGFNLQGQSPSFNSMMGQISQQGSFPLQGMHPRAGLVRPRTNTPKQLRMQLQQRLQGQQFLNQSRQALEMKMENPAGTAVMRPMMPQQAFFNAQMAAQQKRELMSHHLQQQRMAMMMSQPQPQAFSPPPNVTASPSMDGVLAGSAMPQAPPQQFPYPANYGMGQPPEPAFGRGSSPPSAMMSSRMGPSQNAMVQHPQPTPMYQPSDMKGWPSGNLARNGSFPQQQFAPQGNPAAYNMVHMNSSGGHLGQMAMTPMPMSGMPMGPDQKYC
UBC13 polyUb: UBC13 polyubiquitin chain formation inhibitors, primary screen, biochemical, TR-FRET, uHTS; Ubiquitin-conjugating enzyme E2 N (Homo sapiens), P61088; inhibition, % at 20 µM; hit rate 0.47% among 330,000; AID 485273, 2010; in the data active means inhibition above about 45%, passing the limit was not always enough; inconclusive means no clear call, values can overlap the other calls
PP1 inh: PP1-alpha phosphatase inhibitors, primary screen, counter-screen for PP5 inhibitor project, biochemical, fluorescence, OMFP substrate, single point; inhibition, % at 6.7 µM; hit rate 0.9% among 320,000; Serine/threonine-protein phosphatase PP1-alpha catalytic subunit (Homo sapiens), P62136; purified PP1alpha;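 active means inhibition above the mean inhibition of all tested compounds plus 3 SD, computed separately for each screening campaign, cut at about 15% in these data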
Each line names hits and unclear results; the compound was inactive in the other large screens. Rows were chosen to be rich in hits. Some 2.8% of all compounds tested hit in one or more screens of this group.

Cc1nnc(NC(=O)C2CCN(S(=O)(=O)c3cc([N+](=O)[O-])ccc3Cl)CC2)o1	none (no result: T cruzi inh, AI-2 QS mod, p-CIP stab down)
CC(C)(C)OC(=O)NCCCC[C@H](NC(=O)c1nc[nH]c1C(=O)NC(c1ccccc1)c1ccccc1)C(=O)OC(C)(C)C	T cruzi inh 56.5
O=[N+]([O-])c1c(Nc2ccccc2O)cc(Cl)c2nonc12	T cruzi inh 58.7, AI-2 QS mod inconclusive (no result: PP1 inh)
COc1ccc(Cl)cc1NS(=O)(=O)c1cccc(C(=O)NCCCN2CCCC2=O)c1	none
Cc1ccc(SCCOCCN2CC(C)OC(C)C2)cc1 (stereo unspecified)	T cruzi inh 57
Cc1ccc(NC(=O)Cn2cnc3cc([N+](=O)[O-])ccc3c2=O)cc1	none
Cc1nn(C(C)C(=O)N2CCCC2)c(=O)c2nn(-c3ccccc3)c(C)c12 (stereo unspecified)	T cruzi inh 56
NC(=O)C1CCN(C(=O)C(=O)c2cn(CC(=O)N3CCCCCC3)c3ccccc23)CC1	T cruzi inh 62
Cc1cccc(C)c1NC(=O)C1CCCN1S(=O)(=O)c1ccccc1 (stereo unspecified)	none (no result: AI-2 QS mod)
O=C(NCc1ccc(F)cc1)c1c2c(nc3ccccc13)CCC2	none
CCCCn1c(N)c(N(CCOC)C(=O)CSCc2ccc(C)cc2)c(=O)[nH]c1=O	none (no result: p-CIP stab down)
Oc1cc(-c2ccncc2)cc2cccnc12	none (no result: T cruzi inh, AI-2 QS mod, p-CIP stab down, PP1 inh)
C=CCOc1ccc(CN(C)C(=O)C2CCCO2)cc1 (stereo unspecified)	none
C#CCOCCOCCOCCNc1nc(N2CCN(C(=O)CCCCCCCCCCNC(=O)[C@H](CO)n3cc(CCCCCN)nn3)CC2)nc(N2CCN(C(=O)CCCCCCCCCCNC(=O)[C@H](CCCN=C(N)N)n3cc(C[C@@H](C)CC)nn3)CC2)n1	UBC13 polyUb 129, PP1 inh 57 (no result: T cruzi inh, AI-2 QS mod, p-CIP stab down)
O=C(N/N=C(\c1ccccc1)c1cccnc1)c1cc(O)ccc1O	T cruzi inh 65
COc1ccc(-n2cc(CN(C)C(C)c3ccncn3)c(-c3cccc(F)c3)n2)cc1 (stereo unspecified)	T cruzi inh 66.4
O=C(N/N=C/c1cc(Br)ccc1O)c1ccncc1	AI-2 QS mod -94
CCCCCCCNC(=O)C1(CC2CC(c3ccccc3)=NO2)CCN(C(=O)c2ccccc2)CC1 (stereo unspecified)	none (no result: T cruzi inh, AI-2 QS mod, p-CIP stab down)
O=C(NN1CCOCC1)c1cc(-c2ccc(Cl)c(Cl)c2)nc2ccccc12	none
c1ccc(C(c2nnnn2C2CCCC2)N2CCN(c3nc4ccccc4s3)CC2)cc1 (stereo unspecified)	T cruzi inh 71
COc1ccc(OC)c(CN2CCN(C(=O)CNC(=O)c3ccc(C(C)(C)C)cc3)CC2)c1	none (no result: T cruzi inh, AI-2 QS mod, p-CIP stab down)
O=S(=O)(Nc1cccc(-c2ccc(N3CCCCCC3)nn2)c1)c1ccccc1Cl	PP1 inh 17
Cc1cc(C)c(NC(=O)COC(=O)Cc2cccs2)c(C)c1	none (no result: p-CIP stab down)
CN(CC(=O)Nc1ccccc1Cl)C(=O)COC(=O)c1ccc(Cl)cc1[N+](=O)[O-]	AI-2 QS mod -94
O=C(NCC1CCCN(Cc2cccc(OCCO)c2)C1)c1ccc(F)cc1 (stereo unspecified)	none
Cc1cccc(NC(=O)c2nc[nH]c2C(=O)NCCCCCNC(=O)OC(C)(C)C)c1	none (no result: T cruzi inh, AI-2 QS mod, p-CIP stab down)
COc1ccc(OC)c(NC(=O)c2cc3ccccc3o2)c1	none
Cc1cc2oc(=O)cc(CN3CCN(C/C=C/c4ccccc4)CC3)c2cc1O	T cruzi inh 55
COc1ccccc1/C=C/C(=O)OCCCN(C)C	T cruzi inh 66
Cn1nc(C(=O)NNC(=O)CCc2ccccc2Cl)c2ccccc2c1=O	none (no result: p-CIP stab down)
Cc1ccccc1-c1nnc(NC(=O)CSc2nc3ccccc3s2)s1	PP1 inh 17.3
O=S(=O)(c1ccccc1)N1CCN(C/C=C/c2ccccc2)CC1	none
Cn1cc(C(=O)c2ccc(Cl)cc2Cl)cc1C(=O)N/N=C(\N)COc1ccc(F)cc1	none
CC(=O)OCCN1C(=O)c2cccc3cc([N+](=O)[O-])cc(c23)C1=O	T cruzi inh 73.5 (no result: p-CIP stab down)
Cc1cccc(N2CCN(C(c3ccncc3)c3nnnn3C(C)(C)C)CC2)c1C (stereo unspecified)	T cruzi inh 64.3
COC(=O)c1ccc(NC(=O)CNC(=O)c2sc3ccccc3c2Cl)cc1	PP1 inh 15.3 (no result: T cruzi inh, AI-2 QS mod, p-CIP stab down)
O=[N+]([O-])c1ccc(-c2ccn[nH]2)o1	T cruzi inh 68, AI-2 QS mod -129
CCCc1cc(NCc2ccccn2)n2nc(C)c(-c3ccccc3)c2n1	T cruzi inh 54.6 (no result: AI-2 QS mod)
Nc1nonc1-n1nnc(C(=O)N/N=C/c2cc(Br)ccc2O)c1CNc1ccccc1	T cruzi inh 59.0, PP1 inh 17.0
Nc1c(C(=O)c2ccc(Cl)cc2)sc2c1c(=O)[nH]c(=O)n2-c1ccccc1	PP1 inh 16
COc1cc2nc(N3CCN(c4cc(C)ccc4C)CC3)nc(N)c2cc1OC	T cruzi inh 56
COc1ccc(C(Nc2cc(C)ccn2)c2ccc3ccc(C)nc3c2O)cc1 (stereo unspecified)	T cruzi inh 59.0
O=C(NC1CCSc2ccccc21)c1cccc(Cl)c1 (stereo unspecified)	none
Cc1cc(C)c2c(NC(=S)NC(=O)c3ccccc3)n[nH]c2n1	none (no result: T cruzi inh)
COc1ccc([N+](=O)[O-])cc1CSc1nnc(NC(C)=O)s1	none
Cc1cc(N2C(=O)C(O)=C(C(=O)c3ccco3)C2c2ccc(O)cc2)no1 (stereo unspecified)	none
Cc1cc(N/N=C/c2ccccc2[N+](=O)[O-])nc(-n2nc(C)cc2C)n1	T cruzi inh 69
CC(C)[C@H](NS(=O)(=O)c1ccccc1F)C(=O)NC1CCCCC1	none (no result: T cruzi inh, AI-2 QS mod, p-CIP stab down, PP1 inh)
CCOC(=O)C(C(=O)N(C)Cc1ccccc1)C1CCCCC1 (stereo unspecified)	none
CC(=O)c1c(C)[nH]c(C(=O)CN2C(=O)NC3(CCCCC3)C2=O)c1C	none (no result: T cruzi inh, AI-2 QS mod, p-CIP stab down, PP1 inh)
CCCc1cc(=O)[nH]c(SCC(=O)Nc2oc(C)c3c(C)n[nH]c(=O)c23)n1	none (no result: p-CIP stab down)
CCOC(=O)/C(=C\c1ccccc1)C(=O)c1cc(C(C)=O)c(Nc2ccccc2)s1	T cruzi inh 55
CC1CCN(C(=O)CSc2nnc(CNC(=O)c3c(F)cccc3F)o2)CC1	none
CSc1ncccc1C(=O)N1CCN(S(=O)(=O)c2ccccc2)CC1	none
COc1ccc(-c2c[n+]3c(n2-c2ccccc2)SCC3)cc1	T cruzi inh 61.2
Cc1ccc(-c2nc3c(Cl)cc(Cl)cc3c(=O)n2O)cc1	PP1 inh 16.9
Cc1c(C(=O)Nc2nc3ccccc3[nH]2)oc2c(Cl)cccc12	T cruzi inh 69.8
CC(C)=CCN1CCN(Cc2c(C)nn(C)c2Cl)CC1CCO (stereo unspecified)	none
c1ccc(CCn2nnnc2C(c2cccnc2)N2CCN(c3ccccc3)CC2)cc1 (stereo unspecified)	T cruzi inh 74
CCOC(=O)c1c(NC(=S)Nc2ccccc2)sc(C)c1C	none
Cc1c(C(=O)Nc2nc3ccccc3[nH]2)oc2ccc(Br)cc12	T cruzi inh 56.5
S=c1sc2c(Cl)ncnc2n1-c1ccccc1	T cruzi inh 59 (no result: UBC13 polyUb, PP1 inh)
O=C(/C=C/c1ccccc1)NC(NC(=S)Nc1cccc(O)c1)C(Cl)(Cl)Cl (stereo unspecified)	none
CCOC(=O)N1CCC(N2C(=O)c3ccccc3C2Nc2ccc(Cl)cn2)CC1 (stereo unspecified)	none
Cc1onc(-c2c(F)cccc2Cl)c1C(=O)OCC(=O)c1c[nH]c2ccccc12	none
O=[N+]([O-])c1nn(-c2ccc3c(c2)OCCO3)n(O)c1=NC1CCN(Cc2ccccc2)CC1	T cruzi inh 62.1
Cc1ccc(Cn2ccc(=O)c(OCc3c(Cl)cccc3Cl)c2C)cc1	none
Cc1nc(N2CCN(C)CC2)c2sc(=S)n(-c3ccccc3)c2n1	none
O=C(N/N=C/c1ccc(Br)s1)c1ccc([N+](=O)[O-])cc1	T cruzi inh 76
